The results in this text go back to ChEMBL document CHEMBL3352566 (Bioorg Med Chem Lett, 2014).

Experiment [1] concerns the target T1, Adenosine receptor A3 (Homo sapiens, UniProt P0DMS8).
T1 sequence (P0DMS8 whole entry): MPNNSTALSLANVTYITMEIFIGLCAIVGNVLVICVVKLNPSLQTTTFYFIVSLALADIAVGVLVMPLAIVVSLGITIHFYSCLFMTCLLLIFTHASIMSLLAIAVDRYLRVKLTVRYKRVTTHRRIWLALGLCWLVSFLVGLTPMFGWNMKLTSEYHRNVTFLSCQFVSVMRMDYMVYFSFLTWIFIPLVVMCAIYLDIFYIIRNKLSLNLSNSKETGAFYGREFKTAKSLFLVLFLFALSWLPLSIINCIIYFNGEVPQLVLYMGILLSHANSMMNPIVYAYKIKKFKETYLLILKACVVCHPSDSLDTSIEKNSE
Kind of experiment: Displacement of [125I]N6-(4-amino-3-iodobenzyl)adenosine-5'-N-methyluronamide from human A3AR expressed in CHO cells after 60 mins by scintillation counting analysis. In kind it is cell-based.

Experiment [2] deals with T2, Adenosine receptor A1 (Homo sapiens) (UniProt P30542).
T2 sequence (whole entry): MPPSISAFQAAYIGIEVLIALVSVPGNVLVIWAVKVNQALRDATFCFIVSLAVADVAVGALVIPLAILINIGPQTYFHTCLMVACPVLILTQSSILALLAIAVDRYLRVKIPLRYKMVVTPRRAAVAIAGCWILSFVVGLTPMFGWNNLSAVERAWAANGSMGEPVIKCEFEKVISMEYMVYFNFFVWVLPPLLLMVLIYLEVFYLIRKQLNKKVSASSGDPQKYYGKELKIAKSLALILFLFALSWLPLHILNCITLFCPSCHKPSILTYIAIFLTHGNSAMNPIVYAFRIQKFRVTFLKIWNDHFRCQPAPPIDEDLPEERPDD
The experiment in a line: Displacement of [3H]N6-R-phenylisopropyladenosine from human A1AR expressed in CHO cells at 10 uM after 60 mins by scintillation counting analysis. Format: cell-based. A digest of the protocol: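 Membranes from CHO cells stably expressing hA1AR, labelled with agonist [3H]N6-R-phenylisopropyladenosine. […] Compound stocks kept in DMSO at −80 °C; n = 3-4.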
Background: Loss of bound radioactivity is the signal in a displacement assay; it reports binding, not function.

Experiment [3] has as its target T3, Adenosine receptor A2a (Homo sapiens, UniProt P29274). The experiment in a line: Displacement of [3H]2-[p-(2-carboxyethyl)phenyl-ethylamino]-5'-N-ethylcarboxamido-adenosine from human A2aAR expressed in HEK293 cells after 60 mins by scintillation counting analysis. Format: cell-based.
Experiment [4] concerns the target T3, Adenosine receptor A2a. Kind of experiment: Displacement of [3H]2-[p-(2-carboxyethyl)phenyl-ethylamino]-5'-N-ethylcarboxamido-adenosine from human A2aAR expressed in HEK293 cells at 10 uM after 60 mins by scintillation counting analysis. Format: cell-based.
In the next experiment the test system is Mus musculus. Kind of experiment: Reversal of pain in po dosed mouse chronic constriction injury model assessed as paw withdrawal threshold administered 7 days post injury measured after 1 hr. In kind it is functional, organism-based. In short, it runs like this: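 Mouse chronic constriction injury model of neuropathic pain; compound given orally (po); mechanoallodynia read out as paw withdrawal threshold followed over time after dosing.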

For another experiment, the target named is T4, Adenosine receptor A1 (Homo sapiens, UniProt P30542).
T4 sequence (P30542 whole entry): T2 sequence (whole entry)
The experiment in a line: Displacement of [3H]N6-R-phenylisopropyladenosine from human A1AR expressed in CHO cells after 60 mins by scintillation counting analysis. In kind it is cell-based.

Experiment [5] deals with T1, Adenosine receptor A3. Kind of experiment: Binding affinity to human A3AR.

Activity calls are given as the source filed them.

T3 sequence (P29274 whole entry): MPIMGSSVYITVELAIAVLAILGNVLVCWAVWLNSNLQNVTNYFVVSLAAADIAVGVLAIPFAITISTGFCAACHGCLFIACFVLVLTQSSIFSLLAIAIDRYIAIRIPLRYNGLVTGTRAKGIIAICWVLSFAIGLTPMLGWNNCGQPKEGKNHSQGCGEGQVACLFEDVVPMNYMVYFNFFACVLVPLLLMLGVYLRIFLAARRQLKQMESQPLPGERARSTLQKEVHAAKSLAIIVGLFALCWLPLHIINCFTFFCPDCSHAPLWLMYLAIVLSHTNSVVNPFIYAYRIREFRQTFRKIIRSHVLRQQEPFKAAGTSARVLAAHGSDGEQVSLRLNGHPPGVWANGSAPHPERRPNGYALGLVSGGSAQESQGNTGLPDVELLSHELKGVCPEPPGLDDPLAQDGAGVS

Take `CNC(=O)[C@@]12C[C@@H]1[C@@H](n1cnc3c(N)nc(C#Cc4ccccc4)nc31)[C@H](O)[C@@H]2O`: the results for the Ki at Adenosine receptor A3 [1] and on Adenosine receptor A2a [3] were 1.51 nM and 1200 nM, respectively. The same compound came in with an inhibition in experiment [2] of 28%.

For the compound `CNC(=O)[C@@]12C[C@@H]1[C@@H](n1cnc3c(N[C@@H]4C[C@H]4c4ccc(F)c(F)c4)nc(C#Cc4ccccc4)nc31)[C@H](O)[C@@H]2O`, affinity on Adenosine receptor A3 [1] was put at a Ki of 16.9 nM. Moreover, the inhibition in experiment [2] came to 11%; at Adenosine receptor A2a [4], 0%.

Turning to `CNC(=O)[C@@]12C[C@@H]1[C@@H](n1cnc3c(N[C@H]4C[C@@H]4c4ccc(F)c(F)c4)nc(C#Cc4ccccc4)nc31)[C@H](O)[C@@H]2O`, the affinity at Adenosine receptor A3 [1] corresponds to a Ki of 4.55 nM. The inhibition amounted to 16% in experiment [2] and 0% on Adenosine receptor A2a [4].

For the compound `CNC(=O)[C@@]12C[C@@H]1[C@@H](n1cnc3c(N[C@@H]4C[C@H]4c4ccc(F)c(F)c4)nc(C#Cc4ccccn4)nc31)[C@H](O)[C@@H]2O`, the inhibition in experiment [2] is 19%; on Adenosine receptor A2a [4], 25%. In addition, the outcome with Mus musculus was Active.

For the compound `CNC(=O)[C@@]12C[C@@H]1[C@@H](n1cnc3c(N[C@H]4C[C@@H]4c4ccc(F)c(F)c4)nc(C#Cc4ccccn4)nc31)[C@H](O)[C@@H]2O`, the inhibition in experiment [2] came out at 26%; on Adenosine receptor A2a [4] it was 41%.

Take `OC[C@H]1O[C@@H](n2cnc3c(NC4CC4c4ccccc4)nc(C#Cc4ccccc4)nc32)[C@H](O)[C@@H]1O` (mixture of isomers): at Adenosine receptor A1, the affinity corresponds to a Ki of 124 nM.

As to `O=[N+]([O-])c1cccc(C2CC2Nc2nc(C#Cc3ccccc3)nc3c2ncn3[C@@H]2O[C@H](CO)[C@@H](O)[C@H]2O)c1` (mixture of isomers), the Ki at Adenosine receptor A3 [5] was 11.2 nM.

In the case of `CNC(=O)[C@@]12C[C@@H]1[C@@H](n1cnc3c(NC4CC4c4ccc(F)c(F)c4)nc(C#Cc4ccccc4)nc31)[C@H](O)[C@@H]2O` (mixture of isomers), the figures for the inhibition (in experiment [2]; on Adenosine receptor A2a [4]) were 11% and 6%, respectively.

As for `CNC(=O)[C@@]12C[C@@H]1[C@@H](n1cnc3c(NC4CC4c4cccc(Br)c4)nc(C#Cc4ccccc4)nc31)[C@H](O)[C@@H]2O` (mixture of isomers), the inhibition in experiment [2] was determined as 17%; on Adenosine receptor A2a [4], 32%.

On to `CNC(=O)[C@@]12C[C@@H]1[C@@H](n1cnc3c(NC4CC4c4cccc(C)c4)nc(C#Cc4ccccc4)nc31)[C@H](O)[C@@H]2O` (mixture of isomers), for which the inhibition came to 8% in experiment [2] and 53% on Adenosine receptor A2a [4].

As for `CNC(=O)[C@@]12C[C@@H]1[C@@H](n1cnc3c(NC4CC4c4cccc(Cl)c4)nc(C#Cc4ccccc4)nc31)[C@H](O)[C@@H]2O` (mixture of isomers), the values for the inhibition (in experiment [2]; at Adenosine receptor A2a [4]) were 6% and 39%, respectively.

Turning to `CNC(=O)[C@@]12C[C@@H]1[C@@H](n1cnc3c(NC4CC4c4cccc(F)c4)nc(C#Cc4ccccc4)nc31)[C@H](O)[C@@H]2O` (mixture of isomers), the inhibition in experiment [2] is 18%; on Adenosine receptor A2a [4], 0%.

On to `CNC(=O)[C@@]12C[C@@H]1[C@@H](n1cnc3c(NC4CC4c4ccccc4)nc(C#Cc4ccccc4)nc31)[C@H](O)[C@@H]2O` (mixture of isomers), for which the figures for the inhibition (in experiment [2]; on Adenosine receptor A2a [4]) were 2% and 43%, respectively.

For orientation: Ki means a measure of affinity in units of concentration, obtained from inhibition or displacement. A high value points to weaker binding. By inhibition is commonly meant the change of the read-out against control, counted positive when it falls. A low value points to a weak effect.
